Results from ChEMBL document CHEMBL1806372, “Cytotoxic ring A-modified steroid analogues derived from Grundmann's ketone” (Eur J Med Chem, 2011).
Activity calls are given as the source filed them. The rule behind the calls is not given here.

What was measured:
[1] = Antifungal activity against Hyphopichia burtonii assessed as zone of inhibition at 5 uL and 28 degC after 36 hrs by disk diffusion method; assay type: functional
Method in brief: (§1)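 Agar disc diffusion with the test compound applied as a 1% (w/v) DMSO solution. Yeasts were grown on AC agar and Aspergillus niger on potato dextrose broth agar, each strain spread evenly. Plates were covered and kept 36 h at 28 °C, and the inhibition zone diameter was read in mm. Clotrimazole served as reference.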

HL-60 = assay: Cytotoxicity against human HL60 cells after 24 hrs by MTT assay; assay type: functional, cell-based; conditions: HL-60, 24 h
Method in brief: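 HL-60 cells kept in RPMI 1640 with 10% FBS, no antibiotics, 37 °C, humidified 5% CO2. Cells (9 × 10^5 cells/mL) exposed to compound in 96-well plates for 24 h at 37 °C. MTT in PBS (5 mg/mL) added for 2 h, then DMSO, shaken 1 h and read photometrically. IC50 determined; cisplatin reference.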

Escherichia coli = assay: Antibacterial activity against Escherichia coli assessed as zone of inhibition at 5 uL and 32 degC after 36 hrs by disk diffusion method; assay type: functional
Method in brief: (§2)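 Disc diffusion on AC agar, each strain spread evenly over the medium; test compounds given as 1% (w/v) DMSO solutions. Plates covered and incubated 36 h at 32 °C, then the diameter of the zone of inhibited growth measured in mm. Tetracycline served as antibacterial reference.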

Yarrowia lipolytica = assay: Antifungal activity against Yarrowia lipolytica assessed as zone of inhibition at 5 uL and 28 degC after 36 hrs by disk diffusion method; assay type: functional; method in brief: as §1
Aspergillus niger = assay: Antifungal activity against Aspergillus niger assessed as zone of inhibition at 5 uL and 28 degC after 36 hrs by disk diffusion method; assay type: functional; method in brief: as §1
Staphylococcus equorum = assay: Antibacterial activity against Staphylococcus equorum assessed as zone of inhibition at 5 uL and 32 degC after 36 hrs at by disk diffusion method; assay type: functional; method in brief: as §2
Streptococcus entericus = assay: Antibacterial activity against Streptococcus entericus assessed as zone of inhibition at 5 uL and 32 degC after 36 hrs by disk diffusion method; assay type: functional; method in brief: as §2
Nakaseomyces glabratus = assay: Antifungal activity against Candida glabrata assessed as zone of inhibition at 5 uL and 28 degC after 36 hrs by disk diffusion method; assay type: functional; method in brief: as §1
[2] = (§3) Antibacterial activity against Pseudomonas antimicrobica assessed as zone of inhibition at 5 uL and 32 degC after 36 hrs by disk diffusion method; assay type: functional, Burkholderia gladioli; method in brief: as §2
Burkholderia gladioli = assay: as §3; assay type: functional; method in brief: as §2

Row | SMILES | inhibition zone (IZ) [1] | IC50 (HL-60) | diameter of the inhibition zone (DIZ) (Escherichia coli) | diameter of the inhibition zone (DIZ) (Yarrowia lipolytica) | diameter of the inhibition zone (DIZ) (Aspergillus niger) | diameter of the inhibition zone (DIZ) (Staphylococcus equorum) | diameter of the inhibition zone (DIZ) (Streptococcus entericus) | diameter of the inhibition zone (DIZ) (Nakaseomyces glabratus) | diameter of the inhibition zone (DIZ) [2] | diameter of the inhibition zone (DIZ) [1] | diameter of the inhibition zone (DIZ) (Burkholderia gladioli)
1 | CC(C)CCC[C@@H](C)[C@H]1CC[C@H]2C(C#CCCN3C(=O)C=CC3=O)=CCC[C@]12C | 12 mm | 46 µM | 15 mm | inactive | inactive | 11 mm | 15 mm | 10 mm | 13 mm |  | 
2 | CC(C)CCC[C@@H](C)[C@H]1CC[C@H]2C(CCCCO)CCC[C@]12C (mixture of isomers) |  | 13 µM |  |  |  |  |  |  |  |  | 
3 | CC(C)CCC[C@@H](C)[C@H]1CC[C@H]2C3=CC[C@@H]4C(=O)NC(=O)[C@@H]4[C@@H]3CC[C@]12C |  | 16 µM | 24 mm | inactive | inactive | 14 mm | 15 mm | 15 mm | 11 mm | inactive | 
4 | CC(C)CCC[C@@H](C)[C@H]1CC[C@H]2C3=CC[C@@H]4C(=O)N(C)C(=O)[C@@H]4[C@@H]3CC[C@]12C | 14 mm | 15 µM | 10 mm | inactive | inactive | inactive | 10 mm | 10 mm | 7 mm |  | 
5 | C=CC1=CCC[C@]2(C)[C@@H]([C@H](C)CCCC(C)C)CC[C@@H]12 |  | > 100 µM | inactive | inactive | inactive | 10 mm | 9 mm | inactive |  | inactive | inactive
6 | CC(C)CCC[C@@H](C)[C@H]1CC[C@H]2C(CCCCN3C(=O)C=CC3=O)CCC[C@]12C (mixture of isomers) | 9 mm | 14 µM | 10 mm | inactive | inactive | 11 mm | 12 mm | 8 mm | 9 mm |  | 
7 | CC(C)CCC[C@@H](C)[C@H]1CC[C@H]2C(/C=C/CO)=CCC[C@]12C | 22 mm | 32 µM | 10 mm | inactive | inactive | 12 mm | 14 mm | 18 mm | 18 mm |  | 
8 | CC(C)CCC[C@@H](C)[C@H]1CC[C@H]2C3=CC[C@@H]4C(=O)OC(=O)[C@@H]4[C@@H]3CC[C@]12C | 10 mm | 30 µM | 7 mm | inactive | inactive | inactive | 12 mm | 8 mm | 10 mm |  | 
